ChEMBL document CHEMBL3272347, “Adamantanamine derivatives. Antimicrobial activities of certain Mannich bases” (1976)

Assays:
Assay type in all cases: functional
Escherichia coli [1] = test: Antimicrobial activity against Escherichia coli ATCC 11303 assessed as zone of inhibition after 24 hrs at 0.5 mg/0.1 ml by agar diffusion method
In short: (§1)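 Bacteria were tested on seeded agar plates with 12.7-mm disks, each loaded with 0.1 ml of compound in Me2SO (stock used directly or Me2SO-diluted). Disks were held 30 min on a wire screen before placement, four per plate. Incubation was 37°, 24 hr. Inhibition zones were measured by caliper to the nearest 0.1 mm. Replicates were 2–4 per dilution over at least two separate days, averaged.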

[2] = test system: Mycolicibacterium smegmatis; test: Antimicrobial activity against Mycobacterium smegmatis OU 10049 assessed as zone of inhibition after 48 hrs at 0.5 mg/0.1 ml by agar diffusion method
In short: (§2)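 Mycobacterium disk diffusion on MDTM agar. Each disk (12.7 mm) got 0.1 ml of Me2SO solution, was air-stood 30 min, then was placed four per seeded plate. Plates were incubated at 37° for 48 hr. Zone diameter was measured by caliper to 0.1 mm. Results averaged 2–4 replicate disks and ≥2 independent-day experiments.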

Staphylococcus aureus [3] = test: Antimicrobial activity against Staphylococcus aureus ATCC 10014 assessed as zone of inhibition after 24 hrs at 0.25 mg/0.1 ml by agar diffusion method; in short: as §1
Pseudomonas aeruginosa [4] = test: Antimicrobial activity against Pseudomonas aeruginosa OU 10048 assessed as zone of inhibition after 24 hrs at 0.5 mg/0.1 ml by agar diffusion method; in short: as §1
Mycolicibacterium phlei [5] = test: Antimicrobial activity against Mycobacterium phlei ATCC 356 assessed as zone of inhibition after 48 hrs at 0.5 mg/0.1 ml by agar diffusion method; in short: as §2
Escherichia coli [6] = test: Antimicrobial activity against Escherichia coli ATCC 10586 assessed as zone of inhibition after 24 hrs at 0.5 mg/0.1 ml by agar diffusion method; in short: as §1
Candida albicans [7] = test: Antimicrobial activity against Candida albicans CDC MI-023 assessed as zone of inhibition after 24 hrs at 0.5 mg/0.1 ml by agar diffusion method
In short: (§3)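 Disk agar diffusion on SDA. Compound in Me2SO stock, used neat or diluted in Me2SO, was loaded at 0.1 ml per 12.7-mm disk. Disks stood 30 min on mesh, then went four per seeded plate. Plates ran at 37° for 48 hr (A. niger) or 24 hr (C. albicans). Zones were read by caliper to 0.1 mm. There were 2–4 replicate disks per dilution and ≥2 experiments on separate days with same-day stocks; results were averaged.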

Escherichia coli [8] = test: Antimicrobial activity against Escherichia coli ATCC 8739 assessed as zone of inhibition after 24 hrs at 0.5 mg/0.1 ml by agar diffusion method; in short: as §1
Staphylococcus aureus [9] = test: Antimicrobial activity against Staphylococcus aureus ATCC 10001 assessed as zone of inhibition after 24 hrs at 0.25 mg/0.1 ml by agar diffusion method; in short: as §1
Aspergillus niger [10] = test: Antimicrobial activity against Aspergillus niger OU S-23 assessed as zone of inhibition after 48 hrs at 0.25 mg/0.1 ml by agar diffusion method; in short: as §3
Escherichia coli [11] = test: Antimicrobial activity against Escherichia coli ATCC 10586 assessed as zone of inhibition after 24 hrs at 2 mg/0.1 ml by agar diffusion method; in short: as §1
Pseudomonas aeruginosa [12] = test: Antimicrobial activity against Pseudomonas aeruginosa OU 10048 assessed as zone of inhibition after 24 hrs at 4 mg/0.1 ml by agar diffusion method; in short: as §1
Candida albicans [13] = test: Antimicrobial activity against Candida albicans CDC MI-023 assessed as zone of inhibition after 24 hrs at 4 mg/0.1 ml by agar diffusion method; in short: as §3
Staphylococcus aureus [14] = test: Antimicrobial activity against Staphylococcus aureus ATCC 10014 assessed as zone of inhibition after 24 hrs at 2 mg/0.1 ml by agar diffusion method; in short: as §1
Staphylococcus aureus [15] = test: Antimicrobial activity against Staphylococcus aureus ATCC 10001 assessed as zone of inhibition after 24 hrs at 2 mg/0.1 ml by agar diffusion method; in short: as §1
Escherichia coli [16] = test: Antimicrobial activity against Escherichia coli ATCC 11303 assessed as zone of inhibition after 24 hrs at 2 mg/0.1 ml by agar diffusion method; in short: as §1
Aspergillus niger [17] = test: Antimicrobial activity against Aspergillus niger OU S-23 assessed as zone of inhibition after 48 hrs at 4 mg/0.1 ml by agar diffusion method; in short: as §3
Escherichia coli [18] = test: Antimicrobial activity against Escherichia coli ATCC 8739 assessed as zone of inhibition after 24 hrs at 2 mg/0.1 ml by agar diffusion method; in short: as §1
[19] = test system: Mycolicibacterium smegmatis; test: Antimicrobial activity against Mycobacterium smegmatis by tube dilution method
In short: (§4)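 MIC was found by tube dilution, with Me2SO as carrier solvent diluted in the tubes. For M. smegmatis, separate determinations were made in MDTM broth and in MDTM agar.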

Staphylococcus aureus [20] = test: Antimicrobial activity against Staphylococcus aureus ATCC 10014 assessed as zone of inhibition after 24 hrs at 0.1 mg/0.1 ml by agar diffusion method; in short: as §1
Mycolicibacterium phlei [21] = test: Antimicrobial activity against Mycobacterium phlei ATCC 356 assessed as zone of inhibition after 48 hrs at 0.25 mg/0.1 ml by agar diffusion method; in short: as §2
Escherichia coli [22] = test: Antimicrobial activity against Escherichia coli ATCC 11303 assessed as zone of inhibition after 24 hrs at 1 mg/0.1 ml by agar diffusion method; in short: as §1
[23] = test system: Mycolicibacterium smegmatis; test: Antimicrobial activity against Mycobacterium smegmatis OU 10049 assessed as zone of inhibition after 48 hrs at 0.25 mg/0.1 ml by agar diffusion method; in short: as §2
Staphylococcus aureus [24] = test: Antimicrobial activity against Staphylococcus aureus by tube dilution method; in short: as §4
Staphylococcus aureus [25] = test: Antimicrobial activity against Staphylococcus aureus ATCC 10001 assessed as zone of inhibition after 24 hrs at 0.1 mg/0.1 ml by agar diffusion method; in short: as §1
Aspergillus niger [26] = test: Antimicrobial activity against Aspergillus niger OU S-23 assessed as zone of inhibition after 48 hrs at 2 mg/0.1 ml by agar diffusion method; in short: as §3
Escherichia coli [27] = test: Antimicrobial activity against Escherichia coli ATCC 10586 assessed as zone of inhibition after 24 hrs at 1 mg/0.1 ml by agar diffusion method; in short: as §1
Escherichia coli [28] = test: Antimicrobial activity against Escherichia coli by tube dilution method; in short: as §4
Staphylococcus aureus [29] = test: Antimicrobial activity against Staphylococcus aureus ATCC 10001 assessed as zone of inhibition after 24 hrs at 1 mg/0.1 ml by agar diffusion method; in short: as §1
Escherichia coli [30] = test: Antimicrobial activity against Escherichia coli ATCC 8739 assessed as zone of inhibition after 24 hrs at 1 mg/0.1 ml by agar diffusion method; in short: as §1
Staphylococcus aureus [31] = test: Antimicrobial activity against Staphylococcus aureus ATCC 10014 assessed as zone of inhibition after 24 hrs at 1 mg/0.1 ml by agar diffusion method; in short: as §1

Row | MIC [19] | MIC (Staphylococcus aureus [24]) | MIC (Escherichia coli [28]) | SMILES | inhibition zone (IZ) (Escherichia coli [1]) | inhibition zone (IZ) [2] | inhibition zone (IZ) (Mycolicibacterium phlei [5]) | inhibition zone (IZ) (Candida albicans [7]) | inhibition zone (IZ) (Pseudomonas aeruginosa [12]) | inhibition zone (IZ) (Aspergillus niger [17]) | inhibition zone (IZ) (Escherichia coli [18]) | inhibition zone (IZ) (Escherichia coli [27]) | other results
1 |  |  |  | Oc1ccc(/N=N/c2ccccc2)cc1CNC12CC3CC(CC(C3)C1)C2 | <15 mm | 15.5 mm | <15 mm | <15 mm |  |  |  |  | inhibition zone (IZ) (Staphylococcus aureus [3]): 15.4 mm; inhibition zone (IZ) (Pseudomonas aeruginosa [4]): 15 mm; inhibition zone (IZ) (Escherichia coli [6]): 15 mm; inhibition zone (IZ) (Escherichia coli [8]): 15 mm; inhibition zone (IZ) (Staphylococcus aureus [9]): <15 mm; inhibition zone (IZ) (Aspergillus niger [10]): 15 mm
2 |  |  |  | CC(CNC12CC3CC(CC(C3)C1)C2)C(=O)c1ccccc1.Cl (stereo unspecified) |  | 17 mm | 17.3 mm |  | 15 mm | 15 mm | 16.1 mm |  | inhibition zone (IZ) (Escherichia coli [11]): 16.4 mm; inhibition zone (IZ) (Candida albicans [13]): <15 mm; inhibition zone (IZ) (Staphylococcus aureus [14]): 16.3 mm; inhibition zone (IZ) (Staphylococcus aureus [15]): 16.2 mm; inhibition zone (IZ) (Escherichia coli [16]): 17.2 mm
3 | 500 µg/mL | 125 µg/mL | 500 µg/mL | Cl.O=C(CCNC12CC3CC(CC(C3)C1)C2)c1ccc([N+](=O)[O-])cc1 |  |  |  | 16.4 mm | <14 mm |  | 16.5 mm | 15.3 mm | inhibition zone (IZ) (Staphylococcus aureus [20]): 15.8 mm; inhibition zone (IZ) (Mycolicibacterium phlei [21]): 19.4 mm; inhibition zone (IZ) (Escherichia coli [22]): 16.5 mm; inhibition zone (IZ) [23]: 17.4 mm; inhibition zone (IZ) (Staphylococcus aureus [25]): 16 mm; inhibition zone (IZ) (Aspergillus niger [26]): 15.2 mm
4 | 250 µg/mL | 500 µg/mL | 1000 µg/mL | Cl.O=C(CCNC12CC3CC(CC(C3)C1)C2)c1ccc(F)cc1 | 17.6 mm | 15.3 mm | 17.7 mm | 16.6 mm | 15 mm | 15 mm |  | 16.5 mm | inhibition zone (IZ) (Staphylococcus aureus [29]): 19.1 mm; inhibition zone (IZ) (Escherichia coli [30]): 16.7 mm; inhibition zone (IZ) (Staphylococcus aureus [31]): 16.6 mm
